Measurements reported in ChEMBL document CHEMBL1649062, “Integration of lead optimization with crystallography for a membrane-bound ion channel target: discovery of a new class of AMPA receptor positive allosteric modulators” (J Med Chem, 2011).
Values after ≈ are worked out from the molar mass of the structure shown. Active and inactive are the calls of the source.

How the values were obtained:
[1] = Clearance in Sprague-Dawley rat at 2.5 mg/kg, iv and 3 mg/kg, po; assay type: ADME, organism-based; conditions: in vivo
In short: (§1)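 Male animals, n = 3 per species, given single iv and oral doses. Values are mean and range. Blood clearance is also expressed as % of liver blood flow, taken as (mL/min)/kg: rat 85, dog 31, minipig 30, cynomolgus monkey 44.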

[2] = Half life in cynomolgus monkey at 1 mg/kg, po; assay type: ADME, organism-based, Macaca fascicularis; set-up: dose 1 mg/kg, route oral; conditions: in vivo
[3] = Tmax in Sprague-Dawley rat at 3 mg/kg, po; assay type: ADME, organism-based; set-up: dose 3 mg/kg, route oral; conditions: in vivo
In short: (§2)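 Male animals, n = 3 per species, given single iv and oral doses: Sprague-Dawley rat 2.5 iv / 3 po mg/kg; beagle dog 0.25 / 0.5; Göttingen minipig 0.5 / 1; cynomolgus monkey 0.25 / 1. Blood sampled; Vss from iv; bioavailability and Vss as mean [range]; Tmax as median [range].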

[4] = Clearance in cynomolgus monkey at 0.25 mg/kg, iv and 1 mg/kg, po; assay type: ADME, organism-based, Macaca fascicularis; conditions: in vivo; in short: as §1
Rattus norvegicus [5] = assay: Neurotoxicity in Lister Hooded rat assessed proconvulsant effect at 30 mg/kg, ip by MEST test; assay type: toxicity, organism-based; set-up: dose 30 mg/kg, route intraperitoneal; conditions: in vivo
In short: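 Male Lister Hooded rats pretreated with compound, saline vehicle or picrotoxin 30 min before corneal electroshock (CC50 about 60–70 mA, 0.1 ms); tonic and tonic-clonic seizure threshold scored; brain concentrations taken from satellite rats sampled right after testing.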

[6] = Clearance in Swiss Beagle dog at 0.25 mg/kg, iv and 0.5 mg/kg, po; assay type: ADME, organism-based, Canis lupus familiaris; conditions: in vivo; in short: as §1
[7] = Half life in Swiss Beagle dog at 0.25 mg/kg, iv; assay type: ADME, organism-based, Canis lupus familiaris; set-up: dose 0.25 mg/kg, route intravenous; conditions: in vivo; in short: as §1
[8] = Oral bioavailability in Swiss Beagle dog at 0.5 mg/kg; assay type: ADME, organism-based, Canis lupus familiaris; conditions: in vivo; in short: as §2
Cynomolgus monkey = assay: Hepatic blood flow in cynomolgus monkey at 0.25 mg/kg, iv and 1 mg/kg, po; assay type: ADME, organism-based, Macaca fascicularis, Liver; conditions: in vivo; in short: as §1
in vivo [9] = conditions: rat, brain and blood, po, 3 mg/kg
Brain [10] = assay: Drug level in Lister Hooded rat assessed per gram of tissue at 0.3 mg/kg, ip; assay type: ADME, organism-based; set-up: dose 0.3 mg/kg, route intraperitoneal; conditions: in vivo
In short: (§3)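 Male Lister Hooded rats (n = 9-12/group) tested for reversal of a 24 h delay-induced deficit in novel object recognition. Significant doses flagged. Brain concentrations measured in the study animals at the end of the test.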

[11] = Cmax in Gottingen minipig at 1 mg/kg, po; assay type: ADME, organism-based, Sus scrofa; set-up: dose 1 mg/kg, route oral; conditions: pig, in vivo
Rattus norvegicus [12] = assay: Hepatic blood flow in Sprague-Dawley rat at 2.5 mg/kg, iv and 3 mg/kg, po; assay type: ADME, organism-based, Liver; conditions: in vivo; in short: as §1
[13] = Tmax in cynomolgus monkey at 1 mg/kg, po; assay type: ADME, organism-based, Macaca fascicularis; set-up: dose 1 mg/kg, route oral; conditions: in vivo; in short: as §2
Glutamate receptor 2 = Glutamate receptor 2 (Homo sapiens, UniProt P42262); assay: Allosteric modulation of human recombinant GluA2 receptor flip isoform expressed in HEK293 cells at 10 uM by whole cell patch-clamp electrophysiology; assay type: cell-based
Glutamate receptor 2, sequence (P42262 whole entry, canonical isoform): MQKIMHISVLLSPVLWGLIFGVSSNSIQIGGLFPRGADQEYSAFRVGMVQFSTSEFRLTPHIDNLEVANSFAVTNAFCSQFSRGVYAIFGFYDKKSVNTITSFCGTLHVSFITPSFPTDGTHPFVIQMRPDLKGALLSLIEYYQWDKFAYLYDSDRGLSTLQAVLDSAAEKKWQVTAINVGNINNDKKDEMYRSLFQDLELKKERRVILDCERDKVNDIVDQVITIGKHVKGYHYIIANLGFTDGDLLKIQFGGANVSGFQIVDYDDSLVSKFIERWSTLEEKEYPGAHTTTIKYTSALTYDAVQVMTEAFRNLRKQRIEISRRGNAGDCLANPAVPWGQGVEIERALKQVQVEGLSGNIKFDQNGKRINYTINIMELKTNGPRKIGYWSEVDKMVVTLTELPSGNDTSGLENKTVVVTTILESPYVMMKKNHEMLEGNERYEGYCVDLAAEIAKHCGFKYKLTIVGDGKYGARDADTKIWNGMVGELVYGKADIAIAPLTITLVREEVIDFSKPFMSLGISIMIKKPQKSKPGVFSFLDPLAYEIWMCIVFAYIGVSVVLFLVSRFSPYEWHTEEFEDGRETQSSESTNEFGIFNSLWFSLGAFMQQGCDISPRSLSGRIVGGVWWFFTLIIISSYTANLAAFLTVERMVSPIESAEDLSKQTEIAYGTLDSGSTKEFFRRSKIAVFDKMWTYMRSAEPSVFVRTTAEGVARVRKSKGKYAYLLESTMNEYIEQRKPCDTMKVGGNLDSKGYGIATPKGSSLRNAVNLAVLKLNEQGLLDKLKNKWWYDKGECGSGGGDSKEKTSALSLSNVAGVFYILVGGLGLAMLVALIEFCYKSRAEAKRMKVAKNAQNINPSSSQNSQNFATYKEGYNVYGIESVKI
In short: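 Perforated-patch (amphotericin B) voltage clamp of HEK293 cells stably expressing human GluA2 flip (unedited) homotetramers, held at -60 mV. Extracellular solution in mM: 140 NaCl, 2 KCl, 1 MgCl2, 2 CaCl2, 12 HEPES, 10 D-glucose, pH 7.35. Currents evoked by 1 mM glutamate; compound at 100 nM or 10 μM. Read-out is percent increase in charge transfer (area under curve).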

[14] = Clearance in Gottingen minipig at 0.5 mg/kg, iv and 1 mg/kg, po; assay type: ADME, organism-based, Sus scrofa; conditions: pig, in vivo; in short: as §1
in vivo [15] = conditions: Sprague-Dawley, rat, po, 3 mg/kg
[16] = Volume of distribution at steady state in Sprague-Dawley rat at 2.5 mg/kg, iv and 3 mg/kg, po; assay type: ADME, organism-based; conditions: in vivo, read-out: Vdss; in short: as §2
[17] = Kinetic solubility of the compound in phosphate buffered saline of pH 7.4; assay type: physicochemical
In short: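 Kinetic solubility: 10 mM DMSO stock, 5 μL diluted to 100 μL with pH 7.4 phosphate-buffered saline, equilibrated 1 h at room temperature, filtered, filtrate quantified by calibrated flow-injection chemiluminescent nitrogen detection.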

Brain [18] = assay: Drug level in Lister Hooded rat assessed per gram of tissue at 0.1 mg/kg, ip; assay type: ADME, organism-based; set-up: dose 0.1 mg/kg, route intraperitoneal; conditions: in vivo; in short: as §3
[19] = Distribution coefficient, log D of the compound; assay type: physicochemical; conditions: octanol/water
Cytochrome P450 2D6 = Cytochrome P450 2D6 (Homo sapiens, UniProt P10635); assay: Inhibition of human CYP2D6 by fluorescence assay; assay type: ADME
Cytochrome P450 2D6, sequence (P10635 whole entry): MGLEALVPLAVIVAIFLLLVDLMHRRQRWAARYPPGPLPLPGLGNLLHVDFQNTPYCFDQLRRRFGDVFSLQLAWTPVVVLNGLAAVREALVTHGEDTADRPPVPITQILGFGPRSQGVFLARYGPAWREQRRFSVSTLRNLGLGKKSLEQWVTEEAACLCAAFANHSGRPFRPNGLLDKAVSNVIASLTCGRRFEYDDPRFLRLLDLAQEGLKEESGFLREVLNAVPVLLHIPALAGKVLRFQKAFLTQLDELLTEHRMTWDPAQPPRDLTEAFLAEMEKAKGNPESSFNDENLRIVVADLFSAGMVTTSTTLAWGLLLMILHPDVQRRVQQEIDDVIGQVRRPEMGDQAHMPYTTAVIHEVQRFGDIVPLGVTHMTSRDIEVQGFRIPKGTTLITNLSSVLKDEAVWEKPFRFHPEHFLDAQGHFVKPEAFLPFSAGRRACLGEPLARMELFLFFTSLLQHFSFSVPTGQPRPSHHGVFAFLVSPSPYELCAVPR
In short: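 Recombinant human CYP bactosomes (0.1 mg/mL) in 50 mM potassium phosphate pH 7.4, preincubated 10 min at 37 °C with test compound (0.1-10 μM, 7 concentrations) and fluorogenic substrate. Substrates: ethoxyresorufin 0.5 μM (1A2), FCA 50 μM (2C9), BMC 10 μM (2C19), MMC 10 μM (2D6), DEF 1 μM or 7-BQ 25 μM (3A4). Reaction started with NADPH regenerating system; metabolite formation read over 10 min. IC50 from percent of control rate; miconazole control; triplicate.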

[20] = Half life in Sprague-Dawley rat at 3 mg/kg, po; assay type: ADME, organism-based; set-up: dose 3 mg/kg, route oral; conditions: in vivo
[21] = Half life in cynomolgus monkey at 0.25 mg/kg, iv; assay type: ADME, organism-based, Macaca fascicularis; set-up: dose 0.25 mg/kg, route intravenous; conditions: in vivo; in short: as §1
[22] = Half life in Gottingen minipig at 1 mg/kg, po; assay type: ADME, organism-based, Sus scrofa; set-up: dose 1 mg/kg, route oral; conditions: pig, in vivo
Brain [23] = assay: Brain tissue binding in rat at 3 mg/kg, po; assay type: ADME, organism-based; set-up: dose 3 mg/kg, route oral; conditions: in vivo
Hepatocyte = assay: Intrinsic clearance in cryopreserved human hepatocytes assessed per gram of tissue; assay type: ADME, cell-based, Liver
In short: (§4)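 Cryopreserved hepatocytes at 70 000 cells/mL; intrinsic clearance expressed per gram of liver; single determination (human also n = 3).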

Rattus norvegicus [24] = assay: Cognitive enhancing effect in Lister Hooded rat assessed as reversal of 24 hrs delay-induced cognitive deficit at 0.3 mg/kg, ip by novel object recognition test
[25] = Intrinsic clearance in cryopreserved rhesus monkey hepatocytes assessed per gram of tissue; assay type: ADME, Macaca mulatta, Liver, Hepatocyte
[26] = Intrinsic clearance in cryopreserved dog hepatocytes assessed per gram of tissue; assay type: ADME, cell-based, Canis lupus familiaris, Liver, Hepatocyte; in short: as §4
[27] = AUC ( 0 to t) in rat at 3 mg/kg, po; assay type: ADME, organism-based, Plasma; set-up: dose 3 mg/kg, route oral; conditions: plasma
[28] = Cmax in Swiss Beagle dog at 0.5 mg/kg, po; assay type: ADME, organism-based, Canis lupus familiaris; set-up: dose 0.5 mg/kg, route oral; conditions: in vivo
Sus scrofa = assay: Hepatic blood flow in Gottingen minipig at 0.5 mg/kg, iv and 1 mg/kg, po; assay type: ADME, organism-based, Liver; conditions: pig, in vivo; in short: as §1

## O=C(c1ccc(-n2nc(C(F)(F)F)c3c2CCCC3)cc1)N1CCCC1
[1]
  clearance: 40 mL/min/kg
[2]
  half-life: 1.4 h
[3]
  Tmax: 0.5 h
[4]
  clearance: 38 mL/min/kg
Rattus norvegicus [5]
  Activity: Non-toxic
[6]
  clearance: 32 mL/min/kg
[7]
  half-life: 1.3 h
[8]
  bioavailability: 12%
Cynomolgus monkey
  QH: 86%
In vivo [9]
  Kp: 1.5
Brain [10]
  Drug uptake: 19 ng/g
[11]
  Cmax: 29 ng/mL
Rattus norvegicus [12]
  QH: 47%
[13]
  Tmax: 1 h
Glutamate receptor 2
  Activity: 600%
[14]
  clearance: 23 mL/min/kg
In vivo [15]
  bioavailability: 54%
[16]
  Vd: 4.8 L/kg
[17]
  solubility kinetic: 133 µg/mL (≈ 366 µM)
Brain [18]
  Drug uptake: 9 ng/g
[19]
  logD: 3
Cytochrome P450 2D6
  IC50: 6 µM
[20]
  half-life: 2.3 h
[21]
  half-life: 0.5 h
[22]
  half-life: 4.5 h
Brain [23]
  Brain tissue binding (% bound): 99.4%
Hepatocyte
  CL: 1.2 mL/min/g
Rattus norvegicus [24]
  Activity: Active
[25]
  CL: > 50 mL/min/g
[26]
  CL: 2.6 mL/min/g
[27]
  AUC(0-t): 472 ng·h/mL
[28]
  Cmax: 14 ng/mL
Sus scrofa
  QH: 77%
